Source: PubChem
Only some compounds are listed: those with a hit (about 2.6% of all), similar ones and a draw of the others.
hiPSC survival: enhancers of human iPSC single-cell survival; hiPSC single-cell survival, ATPlite luminescence; 100% = ROCK inhibitor wells, 0% = DMSO; survival enhancement, % at 20 µM; actives 0.044% (n = 360,000); AID 602274; in the data active = survival enhancement above about 18%;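 also: cells exposed to compounds for 16 hours before the ATP read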
Granule exo inh: blocks lytic granule exocytosis; TALL-104 LAMP-1 surface exposure, flow cytometry; cells stimulated with thapsigargin and PMA; AID 651702; inhibition, % at 10 µM; actives 0.66% (n = 360,000);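 active = inhibition above about 55%, limit read from the data; inconclusive = no clear call, values can overlap the other calls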
MC4R antagonist: antagonists of human melanocortin 4 receptor (MC4R). AID 540295. P32245. actives 0.48% (n = 360,000). inhibition, % at 6.5 µM. MC4R-expressing cells, MTII-stimulated cAMP, LANCE TR-FRET;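 active = inhibition above its plate's cutoff, the mean of tested wells on that plate plus 3 SD, cut at about 29% in these data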;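 also: 0% = Melanotan II alone and 100% = Melanotan II plus saturating MCL0020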
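Material: U2OS-MC4R stable cell line | Reagent: Melanotan II challenge after compound preincubation | Doses: One concentration, 6.5 µM nominal | Incubation: 30-min compound preincubation, 1-h Melanotan II challenge, 1-h detection, room temperature | Signal: TR-FRET cAMP assay | Replicates: One well per compound, no replicates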
ABCB6 inh MLPCN: human ABCB6 transporter inhibition. K562-ABCB6 porphyrin accumulation, flow cytometry, 1 h; hits give low values. actives 0.19% (n = 360,000). Q9NP58. fluorescence ratio to DMSO, % at 10 µM;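 active = fluorescence ratio to DMSO below 75%, the collection mean minus 3 SD; inconclusive = too few cells collected in the well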;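 also: signal is porphyrin accumulated inside mitochondria; 100% equals median channel fluorescence of DMSO control wells; lower ratio means ABCB6 inhibition with less porphyrin fluorescence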
Target sequence (Q9NP58 whole entry, looked up): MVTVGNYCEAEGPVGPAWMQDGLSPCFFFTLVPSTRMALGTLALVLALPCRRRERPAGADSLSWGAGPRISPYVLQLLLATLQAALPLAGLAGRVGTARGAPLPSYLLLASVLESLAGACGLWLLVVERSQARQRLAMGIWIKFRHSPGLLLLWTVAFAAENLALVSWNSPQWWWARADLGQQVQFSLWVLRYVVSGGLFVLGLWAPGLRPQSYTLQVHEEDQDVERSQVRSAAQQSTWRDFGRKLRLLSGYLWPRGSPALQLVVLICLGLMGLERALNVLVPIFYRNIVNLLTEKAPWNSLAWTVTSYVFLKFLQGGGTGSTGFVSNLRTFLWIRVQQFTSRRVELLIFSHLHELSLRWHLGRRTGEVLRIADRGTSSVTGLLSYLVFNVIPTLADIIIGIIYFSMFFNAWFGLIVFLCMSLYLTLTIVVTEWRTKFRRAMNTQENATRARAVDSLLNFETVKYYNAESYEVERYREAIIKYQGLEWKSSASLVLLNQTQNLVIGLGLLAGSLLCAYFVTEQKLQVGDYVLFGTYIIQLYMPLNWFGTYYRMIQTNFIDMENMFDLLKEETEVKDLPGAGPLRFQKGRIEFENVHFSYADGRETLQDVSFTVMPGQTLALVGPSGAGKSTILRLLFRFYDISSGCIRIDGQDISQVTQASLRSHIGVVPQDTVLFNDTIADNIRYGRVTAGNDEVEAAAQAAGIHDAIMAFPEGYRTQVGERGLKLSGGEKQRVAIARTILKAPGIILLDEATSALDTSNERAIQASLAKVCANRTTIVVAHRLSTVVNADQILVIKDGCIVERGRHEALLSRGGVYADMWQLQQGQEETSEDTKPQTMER
Tb MetRS inh: Trypanosoma brucei MetRS inhibition; actives 0.4% (n = 360,000); inhibition, % at 11.9 µM; purified T. brucei MetRS, ATP depletion, Kinase-Glo luminescence; AID 624268;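 active = inhibition above a per-plate cutoff of the control wells' mean inhibition plus 3 SD, cut at about 5.5% in these data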;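 also: 0% = DMSO wells median and 100% = median of wells with control inhibitor compound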
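assay system = parasite MetRS enzyme | timing = 15 min preincubation, 2 h reaction, all 25 °C | evaluation = percent inhibition relative to median high and low control wells | medium = HEPES buffer containing pyrophosphatase, BSA, spermine, DTT | compound = single dose, 11.9 µM final nominal, 0.9% final DMSO | detection = Kinase-Glo luminescence, ATP depletion format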
MC4R barr agon: human MC4R agonism via beta-arrestin | P32245 | U2OS MC4R beta-arrestin complementation, luminescence; percent of melanotan II response, DMSO zero | activation, % at 8.9 µM | actives 0.98% (n = 360,000) | AID 540308;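 active = activation above a per-plate cutoff, the mean activation of sample wells on that plate plus 3 SD, cut at about 8% in these data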
Tb MetRS conf: Trypanosoma brucei MetRS inhibition confirmed | inhibition, % at 11.9 µM | T. brucei MetRS enzyme, luminescence (ATP depletion) | actives 93% (n = 1,400) | shares compounds with Tb MetRS inh; in the data active = inhibition above about 7%
Jurkat cytotox: kills Jurkat cells in T. brucei MetRS counterscreen | shares compounds with Tb MetRS inh | Jurkat cells viability, ATP luminescence | inhibition, % at 8.3 µM | actives 12% (n = 1,400) | AID 624413; in the data active = inhibition above about 15%;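 also: 0% = vehicle and 100% = reference inhibitor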
Tb MetRS inh FP: T. brucei MetRS inhibition, orthogonal assay; shares compounds with Tb MetRS inh; purified T. brucei MetRS, fluorescence polarization; inhibition, % at 11.9 µM; actives 44% (n = 1,400); AID 651607; in the data active = inhibition above about 17%;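 also: 0% = vehicle wells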
* = called active by the depositor; ? = inconclusive; nt = no result given.

SMILES | hiPSC survival | Granule exo inh | MC4R antagonist | ABCB6 inh MLPCN | Tb MetRS inh | MC4R barr agon | Tb MetRS conf | Jurkat cytotox | Tb MetRS inh FP
CC1CCCN(CCCOc2ccc(Cl)cc2Br)C1 (centres undefined) | 0 | -4 | -8 | 97 | 11* | 0 | 23* | 9 | 4
Cc1ccc(NC(=O)CN(C)C(=O)CCSc2ccc(F)cc2)cc1 | -2 | 2 | 2 | 99 | 43* | -1 | 80* | 3 | 60*
CCCCc1c(-c2ccccc2OC)ncn1CCc1cccc(F)c1 | 0 | 15 | nt | 121 | -1 | nt | nt | nt | nt
Cc1nc2ccccc2c(=O)n1NC(=O)c1ccc(C(C)(C)C)cc1 | 3 | 4 | 0 | 95 | -1 | 1 | nt | nt | nt
COc1ccc(OC)c(-n2c(SCC(=O)Nc3cc(C)on3)nnc2-c2c[nH]c3ccccc23)c1 | -3 | 5 | 3 | 94 | 18* | 0 | 25* | 6 | 9
COc1ccc(CN2CCN(c3ncccn3)CC2)c(C)c1C | 0 | 7 | -5 | 97 | 0 | 4 | nt | nt | nt
CCOC(=O)C1=C(COC(=O)COc2ccc(C(=O)CC)cc2)NC(=O)NC1C (centres undefined) | 0 | -6 | 9 | 95 | -1 | -2 | nt | nt | nt
CN1CCN(C(CNC(=O)Nc2ccc(Cl)cc2)c2ccc(F)cc2)CC1 (centres undefined) | 0 | 2 | -1 | 104 | 28* | 0 | 52* | 9 | 29*
CC(=O)OCn1ncc(N2CCOCC2)c(Br)c1=O | 0 | -8 | 17 | 98 | 0 | -1 | nt | nt | nt
O=C(NCc1ccncc1)c1ccc(NS(=O)(=O)c2ccccc2)cc1 | 0 | 18 | 3 | 101 | 0 | -1 | nt | nt | nt
CCN(CC)S(=O)(=O)c1cccc(NC(=O)CSc2nc3ccccc3[nH]2)c1 | -2 | -1 | -5 | 98 | 2 | -1 | nt | nt | nt
O=C(Nc1ccc(Cl)c(Cl)c1)OCCNC(=O)c1cccc(Cl)c1 | 0 | 2 | 3 | 90 | 40* | 2 | 58* | 5 | 35*
Cc1ccc(CCNC(=O)CCc2nc3ccccc3[nH]2)cc1 | 0 | 10 | 1 | 100 | 21* | 5 | 37* | -4 | 16
C=CCn1c(COc2ccccc2F)nnc1SCC(=O)c1c[nH]c2ccccc12 | -3 | 12 | 3 | 100 | 13* | 6 | 17* | 2 | 7
CC(=O)C1=C(O)CCCC1=NCc1nc2ccccc2[nH]1 | 0 | -1 | 4 | 105 | 6.2* | -1 | 12* | -6 | 9
O=C(Nc1ccccc1)c1ccc(=O)n(Cc2ccc(F)c(F)c2)c1 | 0 | 0 | 9 | 102 | 9.6* | 1 | 18* | 3 | 6
O=c1[nH]c2ccc(Cl)cc2c(O)c1-c1ccccc1 | -2 | -4 | 7 | 104 | 1 | 0 | nt | nt | nt
Cc1ccc(CSCc2nc3ccccc3[nH]2)cc1 | -1 | 0 | 5 | 96 | 0 | -1 | nt | nt | nt
Cc1nnc(N2CCCC(C(=O)NCc3ccccc3F)C2)c2nn(-c3ccccc3)c(C)c12 (centres undefined) | 0 | 2 | -1 | 99 | 0 | -1 | nt | nt | nt
CC(C)(C)c1csc(NC(=O)CSC2=NCCS2)n1 | 0 | 1 | 12 | 85 | 6.0* | 0 | 2 | 4 | 8
Cc1cccc(CC(=O)c2c[nH]c3ccccc23)c1 | 1 | -3 | 14 | 104 | 11* | 1 | 22* | 10 | 13
O=C(NCc1nc2ccccc2[nH]1)C1=C[C@@H](c2ccc(Br)cc2)C[C@@H](OCCCCO)O1 | 0 | -10 | -1 | 89 | 85* | 0 | 104* | 1 | 106*
COc1cccc(NC(=O)CN(C)CC(=O)Nc2ccc(Br)cc2)c1 | 0 | -6 | 6 | 93 | 11* | -1 | 20* | 3 | 23*
Cc1cccc(C)c1-n1nnnc1-c1nc2cc3ccccc3cc2[nH]c1=O | -1 | 16 | nt | 138 | 54* | nt | 56* | 70* | 19*
O=C(/C=C/c1ccco1)OCc1nnc(-c2ccccc2)o1 | -2 | 0 | 2 | 97 | 0 | -2 | nt | nt | nt
SMILES | hiPSC survival | Granule exo inh | MC4R antagonist | ABCB6 inh MLPCN | Tb MetRS inh | MC4R barr agon | Tb MetRS conf | Jurkat cytotox | Tb MetRS inh FP
CC[C@@H]1C/C=C\Cc2ccccc2[C@H](C(=O)C[C@@H](O)CC(C)=O)OC1=O | 0 | 14 | 3 | 102 | 0 | -1 | nt | nt | nt
Cc1ccc(OCC(=O)N(Cc2ccccc2)C(C)(C)C)c([N+](=O)[O-])n1 | -1 | 0 | -8 | 101 | -1 | 1 | nt | nt | nt
COC(C/C=C/[C@@H](O)COCc1ccccc1)OC | 1 | -6 | 3 | 103 | 0 | -1 | nt | nt | nt
O=C(c1ccccc1)N(NC(=O)C(O)(c1ccccc1)c1ccccc1)c1cccc(F)c1 | 1 | -3 | 3 | 96 | 0 | -2 | nt | nt | nt
C(=N\Nc1nc2ccccc2[nH]1)/c1c[nH]c2ccccc12 | -1 | 4 | 4 | 95 | 12* | -3 | 26* | 13 | 47*
Cc1ccc2nc(C3CCCN(C(=O)NCc4ccccc4)C3)[nH]c2c1 (centres undefined) | -2 | 1 | -1 | 99 | 15* | -2 | 23* | -3 | 9
COc1cccc(CC(=O)Nc2nc3ccccc3[nH]2)c1 | 0 | -2 | 0 | 104 | 6.0* | 1 | 14* | 0 | 7
COc1ccc(OC2C(=O)N(CCc3ccc(OC)c(OC)c3)C2c2ccc3c(c2)OCO3)cc1 (centres undefined) | 10 | 0 | 23 | 115 | 0 | 3 | nt | nt | nt
Cn1c(SCC(=O)Nc2ccc3cn[nH]c3c2)nnc1-c1cnccn1 | -1 | -2 | 8 | 96 | 7.8* | -2 | 14* | -4 | 9
CCOC(=O)Cn1ccc(O)c(Cc2ccc(Cl)cc2Cl)c1=O | 2 | -1 | 3 | 90 | 23* | 2 | 38* | 5 | 16
O=C(CNC(=O)c1cccc(OC(F)F)c1)Nc1ccc(Cl)cc1 | 0 | -3 | 4 | 89 | 51* | -2 | 70* | 2 | 32*
CCOc1ccc(C(=O)Nc2cc(-c3nc4ccccc4[nH]3)ccc2Cl)cc1[N+](=O)[O-] | -3 | 19 | -8 | 96 | 7.7* | -1 | 14* | 5 | 15
COc1ccc(CCC(C)N2CCC(CO)(Cc3ccccc3)CC2)cc1 (centres undefined) | 0 | 52 | 5 | 102 | 0 | 0 | nt | nt | nt
CCCOC1CCCN(C(=O)c2cc(COc3ccc(-n4cncn4)cc3)on2)C1 (centres undefined) | 0 | -7 | 2 | 102 | 0 | -1 | nt | nt | nt
